Data on 2 compounds can be found in ChEMBL document CHEMBL1909521, “A class of novel N-(1-methyl-β-carboline-3-carbonyl)-N'-(aminoacid-acyl)-hydrazines: aromatization leaded design, synthesis, in vitro anti-platelet aggregation/in vivo anti-thrombotic evaluation and 3D QSAR analysis” (Eur J Med Chem, 2011).

Assay [1] has as its system Rattus norvegicus. Put plainly: Antithrombotic activity in Wister rat assessed as reduction of thrombus weight at 160 to 165 umol/kg, po (reference value: 31.87 +/- 1.71 mg). It counts as functional.
Assay [2] can be described thus: Antiaggregatory activity in pig platelets assessed as inhibition of platelet-activating factor-induced platelet aggregation after 5 mins. The assay is classed as functional, cell-based. The settings on record: Sus scrofa. The procedure, abridged:
(§1)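 Pig blood (6 pigs) was spun at 1000 rpm for 10 min to give PRP, then 1500 rpm for 10 min to give PPP. PRP was adjusted to 2×10^8 platelets/ml with autologous PPP. Compound (final 100 µM to 0.001 µM, diluted in NS) or NS was added before agonist: ADP 10 µM, AA 350 µM or PAF 0.1 µM final. Aggregation was read optically at 37 °C for 5 min, in sixplicate. IC50 came from the concentration–inhibition curve.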

Assay [3] is described as follows: Antiaggregatory activity in pig platelets assessed as inhibition of adenosine diphosphate-induced platelet aggregation after 5 mins. Particulars: Sus scrofa. It counts as functional, cell-based. Put shortly: as §1
A short description of assay [4]: Antiaggregatory activity in pig platelets assessed as inhibition of arachidonic acid-induced platelet aggregation after 5 mins. Particulars: Sus scrofa. It counts as functional, cell-based. Put shortly: as §1
In assay [5] the test system is Rattus norvegicus. Briefly: Antithrombotic activity in Wister rat assessed as reduction of thrombus weight at 1 nmol/kg, po (reference value: 31.87 +/- 1.71 mg). The assay is classed as functional.
For assay [6], the system named is Rattus norvegicus. Put plainly: Antithrombotic activity in Wister rat assessed as reduction of thrombus weight at 0.1 nmol/kg, po (reference value: 31.87 +/- 1.71 mg). The assay is classed as functional.
Assay [7] has as its system Rattus norvegicus. Briefly: Antithrombotic activity in Wister rat assessed as reduction of thrombus weight at 0.01 nmol/kg, po (reference value: 31.87 +/- 1.71 mg). The assay is classed as functional.
For assay [8], the system named is Rattus norvegicus. Put plainly: Antithrombotic activity in po dosed Wister rat assessed as reduction of thrombus weight. It counts as functional, organism-based.

Consider `CC(=O)Oc1ccccc1C(=O)O` [ASPIRIN], for which, in the assay on Rattus norvegicus [1], the Activity is listed as 18.86 mg.

`Cc1nc(C(=O)NNC(=O)[C@@H](N)C(C)C)cc2c1[nH]c1ccccc12`: the concentration for half-maximal inhibition (IC50) in assay [2] was 2000 nM; in assay [3] it was 20800 nM; in assay [4], 300 nM. Further, the Activity with Rattus norvegicus [5] was 18.3 mg; in the assay with Rattus norvegicus [6] it was 23.8 mg; in the assay on Rattus norvegicus [7], 27.12 mg; in the assay with Rattus norvegicus [8], “Dose-dependent effect”.
